Only a selection was taken, and hits are over-represented in it overall.
HUVEC inhibit: human endothelial cell proliferation inhibition | HUVEC proliferation, CellTiter-Glo luminescence, 72 h; stronger effect = lower value | viability, % at 10 µM (by protocol) | hit rate 1.1% among 86,000;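 active = viability at or below 30%; inactive = viability above 30%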;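 also: 100% = median luminescence of DMSO-only cell control wells on each plate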
H69AR inhibit: blocks growth of human H69AR lung tumor cells. H69AR lung tumor viability, ATP luminescence, 72 h; stronger effect = lower value. viability, % at 10 µM. hit rate 6% among 85,000. AID 598;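 active = viability at or below 40%; inactive = viability above 40%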;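 also: multidrug resistant small cell line overexpressing MRP-1 efflux transporter; 100% = mean luminescence of untreated control wells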
HCT116 bCat-KO: beta-catenin-lacking colon tumor cell growth suppression | viability, % at 10 µM | HCT116 beta-catenin knockout viability, CellTiter-Glo, 60 h; stronger effect = lower value | hit rate 1.5% among 140,000;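 active = viability at or under a set limit, the compound median less 4 SD, cut at about 6% in these data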;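 also: 0% = Hyamine 1622 control at 20 µM and 100% = untreated cell control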
HCT116 PTEN-null: PTEN-deleted cell growth suppression; HCT116 PTEN-null viability, CellTiter-Glo, 60 h; stronger effect = lower value; viability, % at 10 µM; hit rate 1.2% among 140,000;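 active = viability at or below a set limit, 4 SD under the median of all tested compounds, cut at about 3.7% in these data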;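 also: PTEN knockout HCT116 line with beta catenin targeted HCT116 as companion control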
Fibroblast inh: blocks proliferation of human lung fibroblasts. LL 47 human lung fibroblast viability, ATP luminescence; stronger effect = lower value. viability, % at 10 µM. hit rate 1.1% among 85,000. AID 719;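 active = viability at or below 50% in the single dose screen; inactive = viability above 50%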;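 also: compound exposure lasted 72 h before the ATP readout; 100% = median luminescence of untreated cell-only wells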
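Times – overnight cell rest, 72 h compound treatment at 37 °C · Test system – human lung fibroblast line LL 47, low passage · Amount – 1,150 cells in each well · Controls – cell-only wells, no compound · Doses – 0.1% DMSO in all compound wells · Measured by – CellTiter-Glo luminescence · Buffer or medium – IMEM plus 15% FBS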
* hit, by the source's call; . = not tested or not shown.

SMILES | HUVEC inhibit | H69AR inhibit | HCT116 bCat-KO | HCT116 PTEN-null | Fibroblast inh
CCOC(=O)N1CCN(C(=O)c2ccc(Cl)c(S(=O)(=O)Nc3ccccc3)c2)CC1 | 95 | 32* | 94 | 91 | 104
CC(=O)n1cc(/C=N/NC(=O)c2sc(C)nc2C)c2ccccc21 | 84 | 22* | 45 | 48 | 89
CC(=O)/C(=N/Nc1cccc(Cl)c1)Sc1nnc(C(O)c2ccccc2)n1-c1ccccc1 (stereo not drawn) | . | . | 89 | 92 | .
CCNc1nc(N)c(C(=O)c2ccc(Cl)s2)s1 | 69 | 28* | 25 | 17 | 83
Cc1ccc(S(=O)(=O)c2c(C)nn(C(C)(C)C)c2OC(=O)c2ccc(Br)o2)cc1 | 13* | 37* | 96 | 87 | 102
CCCn1c(SCC(=O)N2c3ccccc3Sc3ccccc32)nc2c1c(=O)n(C)c(=O)n2C | 79 | . | 81 | 76 | 94
CCCOC(=O)c1ccc(Oc2cn[nH]c2-c2ccc(OCC)cc2O)cc1 | 9.5* | 2.7* | 55 | 54 | 96
Cc1cccc(N(C(=O)C(F)(F)F)C(C(=O)NC2CCCCC2)c2cccs2)c1 (stereo not drawn) | . | . | 87 | 90 | .
COc1ccccc1OCC(=O)NC1CCCCCC1 | 97 | 99 | 95 | 100 | 99
CC1(c2ccccc2)CC(C)(C)N2C(=O)/C(=C3\SC(=S)NC3=O)c3cccc1c32 (stereo not drawn) | . | . | 77 | 68 | .
O=C(COC(=O)c1ccc2c(c1)C(=O)N(Cc1ccncc1)C2=O)Nc1ccccc1[N+](=O)[O-] | . | . | 97 | 96 | .
CC1(C)SC(=S)N(NC(=O)Nc2cccc3ccccc23)C1N(O)C(=O)Nc1ccccc1 (stereo not drawn) | . | . | 59 | 59 | .
COc1cccc(C(=O)Nc2cccc(-c3nc4ncccc4o3)c2C)c1 | 106 | 93 | 110 | 102 | 99
COc1ccc(-c2cc(-c3cc(OC)ccc3O)[nH]n2)cc1 | 53 | 28* | 21 | 36 | 73
CCOC(=O)c1[nH]c(C)c(CN(CCc2ccc(OC)c(OC)c2)C(=O)CCCC(=O)O)c1C | 95 | 99 | 105 | 101 | 97
CC(=O)n1c2c(c3ccccc31)OC(N)=C(C#N)C2c1ccc(C(C)C)cc1 (stereo not drawn) | . | . | 89 | 81 | .
CCn1c(SCC(=O)NC2CCCCC2)nnc1-c1cc2cccc(OC)c2o1 | 89 | 74 | 68 | 63 | 99
COC(=O)COc1ccc(S(=O)(=O)Nc2ccc3c(c2)OCCO3)cc1Cl | 28* | 83 | 99 | 103 | 24*
O=C1C(Cl)=C(NCCCO)C(=O)c2ccccc21 | 96 | 7.4* | 11 | 11 | 104
COc1ccc2occ(C(=O)c3cccs3)c2c1 | 90 | 91 | 63 | 63 | 106
COc1cccc(C(=O)NC(=S)N2CCN(c3ccc(C(F)(F)F)cc3[N+](=O)[O-])CC2)c1 | . | . | 71 | 81 | .
COc1cccc(NC(=O)N(CCCN2CCOCC2)C(C)c2cc3ccccc3o2)c1 (stereo not drawn) | 84 | 32* | 69 | 65 | 90
N#CC1=C(N)Oc2cc(O)ccc2C1c1cccs1 (stereo not drawn) | 96 | 67 | 84 | 85 | 100
Cc1cc(C)cc(OCC(=O)Nc2ccccc2C(=O)NCc2ccco2)c1 | 80 | 75 | 94 | 92 | 101
Cc1c(Cl)cccc1-c1ccc(/C=N/n2cnnc2)o1 | 27* | 90 | 90 | 87 | 92
SMILES | HUVEC inhibit | H69AR inhibit | HCT116 bCat-KO | HCT116 PTEN-null | Fibroblast inh
O=C(CC1(O)C(=O)N(Cc2ccccc2Cl)c2ccccc21)c1ccco1 (stereo not drawn) | 68 | 15* | 12 | 11 | 96
COc1ccc(NC(=O)CCCC2CCCCC2)cc1S(=O)(=O)N1CCCCC1 | . | . | 79 | 76 | .
CCOC(=O)c1c(NC(=O)c2ccco2)n(C2CCCCC2)c2nc3ccccc3nc12 | 96 | 36* | 71 | 65 | 105
CCn1cc(/C=N/NC(=O)c2ccc(C#N)cc2F)c2ccccc21 | . | . | 96 | 89 | .
O=C1CC2(CCCCC2)Oc2ccc(O)cc21 | . | . | 83 | 86 | .
C#CCn1c(=NC(=O)c2ccc(Cl)s2)sc2cccc(OC)c21 | 44 | 1.5* | 4.4* | 5 | 61
CCN(NC(=O)C(O)(c1ccccc1)c1ccccc1)C(=O)c1ccccc1 | . | . | 87 | 93 | .
Cc1ccc2c3c(c(SCC(=O)Nc4nonc4C)nc2c1)CCCC3 | 76 | 16* | 93 | 100 | 88
C=CCOc1nc2c(c(=O)n(C)c(=O)n2C)n1Cc1ccccc1Cl | 94 | 38* | 69 | 70 | 93
Cc1ccc2c(c1)NC(=O)C(CC(=O)NCCCN1CCN(c3cc(Cl)ccc3C)CC1)O2 (stereo not drawn) | 2.9* | 49 | 5.8* | 7 | 67

Bioassay records from PubChem BioAssay.
